Data taken from the RNAGym collection of RNA variant scans (doi:10.1002/anie.201605470).

B1: Osa-1-4 twister ribozyme (parent)
chain: CCGCCUAACACUGCCAAUGCCGGUCCCAAGCCCGGAUAAAAGUGGAGGGGGCGG

Variants of: B1
Assay: self-cleavage, relative activity (ratio to wild type); higher = more cleavage; co-transcriptional
Outline: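 The 48 positions downstream of the cleavage site in a 54-nucleotide Oryza sativa twister ribozyme template were synthesised at 97 % wild-type base and 1 % of each other base. The template was transcribed in vitro at 37 °C for 2 h, with self-cleavage allowed during transcription. Reads with or without upstream sequence after deep sequencing marked cleavage status, and relative activity is fraction cleaved normalised to wild type.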
For CCGCCUAGCACUGCCAAUGCCGGUCCCAAGCCCGGAUCAAAGUGGAGGGGGCGG, the self-cleavage was 0.53. In the case of CCGCCUAACAAUGCCAAUGCCGGUCCCAAGCCCGGAUCAAAGUGGAGGGGGCGG, the self-cleavage is reported as 0.74. CCGCCUAACAUUGCCAAUGCCGGUCCCAAGCCCGGAUCAAAGUGGAGGGGGCGG gave a self-cleavage of 0.92. Work on CCGCCUAACAGUGCCAAUGCCGGUCCCAAGCCCGGAUCAAAGUGGAGGGGGCGG yielded a self-cleavage of 0.5. With CCGCCUAACACUGCCAAUGCCGGUCCCAAGCCCGGUUAAAAGCGGAGGGGGCGG the self-cleavage was 0.38. In the case of CCGCCUAACACUGCCAAUGCCGGUCCCAAGCCCGGUUAAAAGAGGAGGGGGCGG, the self-cleavage is reported as 0.99. In the case of CCGCCUAACACUGCCAAUGCCGGUCCCAAGCCCGGUUAAAAGGGGAGGGGGCGG, the self-cleavage is reported as 0.64. CCGCCUAACACUGCCAAUGCCGGUCCCAAGCCCGGUUAAAAUUGGAGGGGGCGG showed a self-cleavage of 0.12. With CCGCCUAACACUGCCAAUGCCGGUCCCAAGCCCGGUUAAAACUGGAGGGGGCGG the self-cleavage was 0.28. For CCGCCUAACACUGCCAAUGCCGGUCCCAAGCCCGGUUAAAAGUGGAGGGAGCGG, the self-cleavage was 0.87. CCGCCUAACACUGCCAAUGCCGGUCCCAAGCCCGGUUAAAAGUGGAGGGCGCGG gave a self-cleavage of 1.06. CCGCCUAACACUGCCAAUGCCGGUCCCAAGCCCGGUUAAAAGUGGAGGGUGCGG showed a self-cleavage of 1.03. For CCGCCUAACACUGCCAAUGCCGGUCCCAAGCCCGGUUAAAAGUGGAUGGGGCGG, the self-cleavage was 0.31. In the case of CCGCCUAACACUGCCAAUGCCGGUCCCAAGCCCGGUUAAAAGUGGAAGGGGCGG, the self-cleavage is reported as 0.32. For CCGCCUAACACUGCCAAUGCCGGUCCCAAGCCCGGUUAAAAGUGGACGGGGCGG, the self-cleavage was 0.13. With CCGCCUAACACUGCCAAUGCCGGUCCCAAGCCCGGAAAAAAGUGGAGGGGGCGG the self-cleavage was 0.79. Variant CCGCCUAACACUGCCAAUGCCGGUCCCAAGCCCGGACAAAAGUGGAGGGGGCGG has a self-cleavage of 1.04. Work on CCGCCUAACACUGCCAAUGCCGGUCCCAAGCCCGGAGAAAAGUGGAGGGGGCGG yielded a self-cleavage of 1.03. Work on CCGCCUUACACUGCCAAUGCCGGUCCCAAGCCCGGAUCAAAGUGGAGGGGGCGG yielded a self-cleavage of 0.08. Variant CCGCCUCACACUGCCAAUGCCGGUCCCAAGCCCGGAUCAAAGUGGAGGGGGCGG has a self-cleavage of 0.05. CCGCCUGACACUGCCAAUGCCGGUCCCAAGCCCGGAUCAAAGUGGAGGGGGCGG showed a self-cleavage of 0.22. CCGCCUAACACUGCCAAUGUCGGUCCCAAGCCCGGAUCAAAGUGGAGGGGGCGG gave a self-cleavage of 0.95. With CCGCCUAACACUGCCAAUGGCGGUCCCAAGCCCGGAUCAAAGUGGAGGGGGCGG the self-cleavage was 0.09. Work on CCGCCUAACACUGCCAAUGACGGUCCCAAGCCCGGAUCAAAGUGGAGGGGGCGG yielded a self-cleavage of 0.86. In the case of CCGCCUAACACUGCCAAUGCCGGUCCCAAGCCCGGUUAAAAGUGGAGGGGACGG, the self-cleavage is reported as 0.84. Work on CCGCCUAACACUGCCAAUGCCGGUCCCAAGCCCGGUUAAAAGUGGAGGGGCCGG yielded a self-cleavage of 0.16. CCGCCUAACACUGCCAAUGCCGGUCCCAAGCCCGGUUAAAAGUGGAGGGGUCGG showed a self-cleavage of 0.52. Work on CCGCCUAACACUGCCAAUGCCGGUCCCAAGCCCGGAUCAAAGUGGCGGGGGCGG yielded a self-cleavage of 0.04. CCGCCUAACACUGCCAAUGCCGGUCCCAAGCCCGGAUCAAAGUGGUGGGGGCGG gave a self-cleavage of 0.07. CCGCCUAACACUGCCAAUGCCGGUCCCAAGCCCGGAUCAAAGUGGGGGGGGCGG showed a self-cleavage of 0.06. CCGCCUAACACUGCCAAUGCCGGUCCCAAGCCCGGAAAAAAGCGGAGGGGGCGG gave a self-cleavage of 0.44. CCGCCUAACACUGCCAAUGCCGGUCCCAAGCCCGGAAAAAAGGGGAGGGGGCGG gave a self-cleavage of 0.43. CCGCCUAACACUGCCAAUGCCGGUCCCAAGCCCGGAAAAAAGAGGAGGGGGCGG gave a self-cleavage of 0.76. CCGCCUAACACUGUCAAUGCCGGUCCCAAGCCCGGAUCAAAGUGGAGGGGGCGG showed a self-cleavage of 0.4. Variant CCGCCUAACACUGGCAAUGCCGGUCCCAAGCCCGGAUCAAAGUGGAGGGGGCGG has a self-cleavage of 0.08. CCGCCUAACACUGACAAUGCCGGUCCCAAGCCCGGAUCAAAGUGGAGGGGGCGG gave a self-cleavage of 0.09. Work on CCGCCUAACACUGCCAAGGCCGGUCCCAAGCCCGGUUAAAAGUGGAGGGGGCGG yielded a self-cleavage of 0.88. In the case of CCGCCUAACACUGCCAACGCCGGUCCCAAGCCCGGUUAAAAGUGGAGGGGGCGG, the self-cleavage is reported as 0.98. CCGCCUAACACUGCCAAAGCCGGUCCCAAGCCCGGUUAAAAGUGGAGGGGGCGG showed a self-cleavage of 0.97. CCGCCUAACACUGCCAAUGCAGGUCCCAAGCCCGGAUCAAAGUGGAGGGGGCGG showed a self-cleavage of 0.27. Variant CCGCCUAACACUGCCAAUGCUGGUCCCAAGCCCGGAUCAAAGUGGAGGGGGCGG has a self-cleavage of 0.92. In the case of CCGCCUAACACUGCCAAUGCGGGUCCCAAGCCCGGAUCAAAGUGGAGGGGGCGG, the self-cleavage is reported as 0.07. Variant CCGCCUAACACUGCCAAUGCCGGUCCCAAGCCCGGAUCAACGUGGAGGGGGCGG has a self-cleavage of 0.91. With CCGCCUAACACUGCCAAUGCCGGUCCCAAGCCCGGAUCAAUGUGGAGGGGGCGG the self-cleavage was 1. CCGCCUAACACUGCCAAUGCCGGUCCCAAGCCCGGAUCAAGGUGGAGGGGGCGG gave a self-cleavage of 0.69. For CCGCCUAACACUGCCAAUGCCGGUCACAAGCCCGGAUCAAAGUGGAGGGGGCGG, the self-cleavage was 0.07. Work on CCGCCUAACACUGCCAAUGCCGGUCCCAAGCCCGGUUAAAAGUGGAGGCGGCGG yielded a self-cleavage of 0.07. In the case of CCGCCUAACACUGCCAAUGCCGGUCCCAAGCCCGGUUAAAAGUGGAGGAGGCGG, the self-cleavage is reported as 0.19. In the case of CCGCCUAACACUGCCAAUGCCGGUCCCAAGCCCGGUUAAAAGUGGAGGUGGCGG, the self-cleavage is reported as 0.17.
